In ChEMBL document CHEMBL3580575, “Monocarboxylate transporter 1 inhibitors as potential anticancer agents” (ACS Med Chem Lett, 2015):

Experiments:
[1] = molecular target: T1, Monocarboxylate transporter 1 (Rattus norvegicus, UniProt P53987); experiment: Inhibition of MCT1-mediated lactate transport in rat RBE4 cells incubated for 15 mins by [14C]-lactate uptake assay; assay type: cell-based
T1 sequence (P53987 whole entry): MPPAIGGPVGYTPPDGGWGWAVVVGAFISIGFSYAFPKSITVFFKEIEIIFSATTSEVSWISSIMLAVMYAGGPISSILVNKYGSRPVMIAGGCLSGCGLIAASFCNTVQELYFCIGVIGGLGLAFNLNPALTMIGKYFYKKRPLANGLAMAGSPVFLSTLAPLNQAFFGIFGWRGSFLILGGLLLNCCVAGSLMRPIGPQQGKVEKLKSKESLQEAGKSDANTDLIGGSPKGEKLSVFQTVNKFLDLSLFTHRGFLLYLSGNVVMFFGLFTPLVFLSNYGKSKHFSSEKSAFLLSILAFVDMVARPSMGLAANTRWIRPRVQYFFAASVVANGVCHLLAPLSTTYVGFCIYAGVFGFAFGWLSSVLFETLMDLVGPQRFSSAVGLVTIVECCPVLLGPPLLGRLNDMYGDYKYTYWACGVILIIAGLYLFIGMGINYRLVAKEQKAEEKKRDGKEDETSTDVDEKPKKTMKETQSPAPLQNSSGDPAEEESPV
In short: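 MCT1 inhibition measured as [14C]-lactate uptake in rat brain endothelial RBE4 cells, which highly express MCT1 (Western blot). IC50 is the test-compound concentration causing 50% transport inhibition.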

Mus musculus [2] = experiment: Toxicity in CD1(ICR) mouse assessed as induction of weight gain at 6.67 mg/kg, ip bid for 3 weeks; assay type: organism-based; conditions: in vivo, 504 h
In short: (§1)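 Healthy ICR mice were given 6.67 mg/kg ip, twice daily, in 0.1% DMSO in saline for three weeks. Survival and body weight gain were recorded and compared with a control group.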

Mus musculus [3] = experiment: Toxicity in CD1(ICR) mouse assessed as induction of weight gain at 50 mg/kg, po bid for 3 weeks; assay type: organism-based; conditions: in vivo, 504 h
In short: (§2)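 In a follow-up systemic toxicity study, healthy ICR mice were dosed at 50 mg/kg either by oral gavage twice daily or ip once daily. Mortality and body weight gain were compared with a control group.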

Mus musculus [4] = experiment: Toxicity in CD1(ICR) mouse assessed as induction of weight gain at 50 mg/kg, ip qd for 3 weeks; assay type: organism-based; conditions: in vivo, 504 h; in short: as §2
[5] = Tmax in CD1(ICR) mouse at 100 mg/kg, ip by LC-MS/MS method; assay type: ADME, organism-based; conditions: in vivo
In short: (§3)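 Preliminary pharmacokinetics in ICR mice. Sixty mice were split into two groups and given 100 mg/kg, one group intraperitoneally and the other intragastrically.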

Mus musculus [6] = experiment: Drug elimination in CD1(ICR) mouse at 100 mg/kg, ip by LC-MS/MS method; assay type: ADME, organism-based; conditions: in vivo; in short: as §3
Mus musculus [7] = experiment: Toxicity in CD1(ICR) mouse assessed as survival at 6.67 mg/kg, ip bid for 3 weeks; assay type: organism-based; conditions: in vivo, 504 h; in short: as §1
Mus musculus [8] = experiment: Toxicity in CD1(ICR) mouse assessed as induction of weight gain at 6.67 mg/kg, ip bid for 3 weeks; conditions: in vivo, 504 h
Mus musculus [9] = experiment: Toxicity in CD1(ICR) mouse assessed as survival at 50 mg/kg, po bid for 3 weeks; assay type: organism-based; conditions: in vivo, 504 h; in short: as §2
[10] = Tmax in CD1(ICR) mouse at 100 mg/kg, ig by LC-MS/MS method; assay type: ADME, organism-based; conditions: in vivo, po; in short: as §3
Mus musculus [11] = experiment: Drug elimination in CD1(ICR) mouse at 100 mg/kg, ig by LC-MS/MS method; assay type: ADME, organism-based; conditions: in vivo, po; in short: as §3
Mus musculus [12] = experiment: Toxicity in CD1(ICR) mouse assessed as survival at 6.67 mg/kg, ip bid for 3 weeks; conditions: in vivo, 504 h
[13] = Solubility in water; assay type: physicochemical
Mus musculus [14] = experiment: Toxicity in CD1(ICR) mouse assessed as survival at 50 mg/kg, ip qd for 3 weeks; assay type: organism-based; conditions: in vivo, 504 h; in short: as §2

Row | IC50 [1] [nM] | Structure (SMILES) | also measured
1 | 500 | N#C/C(=C\c1ccc([N+](=O)[O-])cc1)C(=O)O | –
2 | 500 | CCc1ccc(/C=C(\C#N)C(=O)O)cc1 | –
3 | 500 | N#C/C(=C\c1ccc(Cl)cc1)C(=O)O | –
4 | 500 | N#C/C(=C\c1ccc(Br)cc1)C(=O)O | –
5 | 500 | N#C/C(=C\c1ccc(C#N)cc1)C(=O)O | –
6 | 500 | N#C/C(=C\c1ccc2c(c1)OCO2)C(=O)O | –
7 | 70 | CCN(CC)c1ccc(/C=C(\C#N)C(=O)O)cc1 | –
8 | 10 | CCCN(CCC)c1ccc(/C=C(\C#N)C(=O)O)cc1 | –
9 | 30 | CCCCN(CCCC)c1ccc(/C=C(\C#N)C(=O)O)cc1 | –
10 | 100 | CC(C)CN(CC(C)C)c1ccc(/C=C(\C#N)C(=O)O)cc1 | –
11 | 140 | CCCCCN(CCCCC)c1ccc(/C=C(\C#N)C(=O)O)cc1 | –
12 | 880 | CCCCCCN(CCCCCC)c1ccc(/C=C(\C#N)C(=O)O)cc1 | –
13 | 110 | C=CCN(CC=C)c1ccc(/C=C(\C#N)C(=O)O)cc1 | –
14 | 400 | C#CCN(CC#C)c1ccc(/C=C(\C#N)C(=O)O)cc1 | –
15 | 30 | N#C/C(=C\c1ccc(N(c2ccccc2)c2ccccc2)cc1)C(=O)O | –
16 | 70 | N#C/C(=C\c1ccc(N2CCCC2)cc1)C(=O)O | –
17 | 140 | N#C/C(=C\c1ccc(N2CCCCC2)cc1)C(=O)O | –
18 | 12 | CCCN(CCC)c1ccc(/C=C(\C#N)C(=O)O)c(OC)c1 | –
19 | 11 | COc1cc(N(CC(C)C)CC(C)C)ccc1/C=C(\C#N)C(=O)O | –
20 | 34 | CCCCCN(CCCCC)c1ccc(/C=C(\C#N)C(=O)O)c(OC)c1 | –
21 | 29 | C=CCN(CC=C)c1ccc(/C=C(\C#N)C(=O)O)c(OC)c1 | –
22 | 48 | COc1cc(N2CCCC2)ccc1/C=C(\C#N)C(=O)[O-].[Na+] | solubility [13]: > 7000 µg/mL
23 | 25 | COc1cc(N2CCCCC2)ccc1/C=C(\C#N)C(=O)[O-].[Na+] | solubility [13]: > 7000 µg/mL
24 | 500 | Cc1ccc(/C=C(\C#N)C(=O)O)cc1 | –
25 | 140 | CN(C)c1ccc(/C=C(\C#N)C(=O)O)cc1 | –
26 | 500 | COc1ccc(/C=C(\C#N)C(=O)O)cc1 | –
27 | 500 | N#C/C(=C\c1ccc(F)cc1)C(=O)O | –

Row | Structure (SMILES) | IC50 [1] [nM] | also measured
28 | COc1cc(N(c2ccccc2)c2ccccc2)ccc1/C=C(\C#N)C(=O)[O-].[Na+] | 11 | Activity (Mus musculus [2]): Non-toxic; Activity (Mus musculus [3]): Non-toxic; Activity (Mus musculus [4]): Non-toxic; Tmax [5]: 15 min; Drug excretion (Mus musculus [6]): <= 24 hr; Activity (Mus musculus [7]): Non-toxic; Activity (Mus musculus [8]): Non-toxic; Activity (Mus musculus [9]): Non-toxic; Tmax [10]: 18 min; Drug excretion (Mus musculus [11]): <= 24 hr; Activity (Mus musculus [12]): Non-toxic; solubility [13]: 1000 µg/mL; Activity (Mus musculus [14]): Non-toxic
